Measured values from article PMC7003992 (Journal of medicinal chemistry, 2019).
Like-named read-outs stand apart in the source and are kept apart here. One block for each compound: values may come before it.

Legend:
NTR2 [1] = biological target: T1, NTR2 (Homo sapiens, UniProt O95665); assay: NTR2 counterscreen, same high-content β-arrestin format; assay type: cell-based; settings: high-content assay format
Target sequence in this assay (O95665 whole entry, species assumed): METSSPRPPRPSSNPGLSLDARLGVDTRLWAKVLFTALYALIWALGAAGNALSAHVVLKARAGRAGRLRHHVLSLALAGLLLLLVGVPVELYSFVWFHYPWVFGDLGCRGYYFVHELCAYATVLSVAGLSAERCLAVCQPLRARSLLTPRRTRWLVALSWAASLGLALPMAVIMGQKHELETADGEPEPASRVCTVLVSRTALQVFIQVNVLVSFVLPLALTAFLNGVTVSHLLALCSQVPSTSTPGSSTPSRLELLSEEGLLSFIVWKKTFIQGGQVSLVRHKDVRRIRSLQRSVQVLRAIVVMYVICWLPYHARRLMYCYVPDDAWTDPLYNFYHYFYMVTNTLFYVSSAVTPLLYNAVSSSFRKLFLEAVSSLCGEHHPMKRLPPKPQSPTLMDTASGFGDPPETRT

NTR1 [2] = biological target: T2, NTR1 (Homo sapiens, UniProt P30989); assay: [125I]-NT radioligand binding to cell membranes; settings: [125I]-NT 0.02 nM, increasing concentrations of compound
Target sequence in this assay (P30989 whole entry): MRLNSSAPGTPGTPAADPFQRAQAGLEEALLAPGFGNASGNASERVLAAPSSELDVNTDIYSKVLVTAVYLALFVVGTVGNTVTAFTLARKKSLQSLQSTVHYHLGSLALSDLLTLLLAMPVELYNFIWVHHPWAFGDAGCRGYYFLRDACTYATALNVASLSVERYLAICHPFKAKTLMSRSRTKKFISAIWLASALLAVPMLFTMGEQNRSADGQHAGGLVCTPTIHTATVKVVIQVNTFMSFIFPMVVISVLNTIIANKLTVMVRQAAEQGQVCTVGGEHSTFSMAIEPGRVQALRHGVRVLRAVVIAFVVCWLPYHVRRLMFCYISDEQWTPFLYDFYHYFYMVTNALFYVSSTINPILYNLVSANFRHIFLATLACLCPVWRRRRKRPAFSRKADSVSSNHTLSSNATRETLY

NTR1 [3] = biological target: T2, NTR1; assay: Ca2+ flux assay; assay type: cell-based
Target sequence in this assay (P30989 whole entry, species assumed): as the sequence (P30989 whole entry) above

GPR35 = GPR35 (Homo sapiens, UniProt Q9HC97); assay: GPCR cross reactivity, high-content assay format; assay type: cell-based
Sequence of GPR35 (Q9HC97 whole entry, species assumed): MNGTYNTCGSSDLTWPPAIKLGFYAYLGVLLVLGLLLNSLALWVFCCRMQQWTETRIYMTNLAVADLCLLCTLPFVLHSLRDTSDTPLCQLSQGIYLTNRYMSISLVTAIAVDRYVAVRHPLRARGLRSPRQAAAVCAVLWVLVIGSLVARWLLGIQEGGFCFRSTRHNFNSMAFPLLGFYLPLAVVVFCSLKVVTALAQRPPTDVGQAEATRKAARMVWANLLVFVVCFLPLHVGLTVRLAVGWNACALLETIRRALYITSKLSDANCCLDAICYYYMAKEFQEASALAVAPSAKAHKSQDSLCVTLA

NTR2 [4] = biological target: T1, NTR2; assay: [125I]-NT radioligand binding to cell membranes; settings: [125I]-NT 0.02 nM
Target sequence in this assay (O95665 whole entry): as the sequence (O95665 whole entry, species assumed) above

GPR55 = GPR55 (Homo sapiens, UniProt Q9Y2T6); assay: GPCR cross reactivity, high-content assay format; assay type: cell-based
Sequence of GPR55 (Q9Y2T6 whole entry, species assumed): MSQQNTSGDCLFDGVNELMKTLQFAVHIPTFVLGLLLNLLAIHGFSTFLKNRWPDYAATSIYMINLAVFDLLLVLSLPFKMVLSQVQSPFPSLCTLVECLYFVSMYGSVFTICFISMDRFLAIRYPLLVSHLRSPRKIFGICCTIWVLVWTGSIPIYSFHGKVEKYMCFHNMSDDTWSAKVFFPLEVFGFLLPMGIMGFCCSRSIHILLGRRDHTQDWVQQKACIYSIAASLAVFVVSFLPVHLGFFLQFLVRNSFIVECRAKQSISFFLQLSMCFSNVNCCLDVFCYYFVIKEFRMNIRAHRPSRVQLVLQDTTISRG

NTR1 [5] = biological target: T2, NTR1; assay: β-Arrestin2-GFP NTR1 high content assay; assay type: cell-based
Target sequence in this assay (P30989 whole entry, species assumed): as the sequence (P30989 whole entry) above

[6] = system: dopamine transporter knockout (DAT−/−) mice; assay: Open field locomotor activity in dopamine transporter knockout mice; assay type: in vivo, mouse; settings: 2 hr post-treatment
Method in brief: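 Male and female DAT KO mice on a C57BL/6J background, 12–24 wk, 18–30 g, age- and sex-matched, randomised, tested early in the light cycle. After 30 min open-field acclimation, dosed at 10 ml/kg i.p. (vehicle 4% DMSO in saline) or p.o. as HCl salt in distilled water (after 5 daily water-gavage habituations). Infrared beam-break horizontal distance in 5-min bins; total summed 30–150 min.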

mouse NTR = mouse NTR (Mus musculus, UniProt O88319); assay: [125I]-NT radioligand binding to cell membranes; settings: [125I]-NT 0.02 nM
Sequence of mouse NTR (O88319 whole entry): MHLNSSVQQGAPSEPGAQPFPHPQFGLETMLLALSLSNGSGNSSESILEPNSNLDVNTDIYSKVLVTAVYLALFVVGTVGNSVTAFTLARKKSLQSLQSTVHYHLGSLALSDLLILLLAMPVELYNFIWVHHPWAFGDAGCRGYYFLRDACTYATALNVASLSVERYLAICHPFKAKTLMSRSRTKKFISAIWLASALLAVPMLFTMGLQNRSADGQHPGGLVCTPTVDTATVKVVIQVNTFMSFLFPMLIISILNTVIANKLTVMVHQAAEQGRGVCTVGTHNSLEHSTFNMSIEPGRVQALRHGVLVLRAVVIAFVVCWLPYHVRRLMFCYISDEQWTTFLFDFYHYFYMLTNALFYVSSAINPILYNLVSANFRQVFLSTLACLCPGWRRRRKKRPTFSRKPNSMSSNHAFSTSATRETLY

[7] = Adverse effects in dosed animals; assay type: in vivo; settings: animals dosed in the DAT knockout mouse study
K-opioid = K-opioid (Homo sapiens, UniProt P41145); assay: GPCR cross reactivity, high-content assay format; assay type: cell-based
Sequence of K-opioid (P41145 whole entry): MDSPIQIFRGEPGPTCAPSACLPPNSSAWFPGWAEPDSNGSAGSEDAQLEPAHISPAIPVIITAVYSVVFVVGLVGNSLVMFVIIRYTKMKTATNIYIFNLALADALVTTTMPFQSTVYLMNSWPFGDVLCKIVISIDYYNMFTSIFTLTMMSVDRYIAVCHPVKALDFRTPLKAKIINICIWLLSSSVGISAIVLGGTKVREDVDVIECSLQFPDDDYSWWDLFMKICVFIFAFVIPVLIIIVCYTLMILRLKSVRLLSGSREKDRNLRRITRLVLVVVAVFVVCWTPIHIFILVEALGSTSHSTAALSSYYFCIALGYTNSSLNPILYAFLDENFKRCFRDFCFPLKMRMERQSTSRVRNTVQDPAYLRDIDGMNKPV

NTR1 [8] = biological target: T2, NTR1; settings: cited from earlier work
Target sequence in this assay (P30989 whole entry, species assumed): as the sequence (P30989 whole entry) above

cross reactivity (NTR2 [1]): no cross reactivity
enhancement of neurotensin peptide binding (NTR1 [2]): significant enhancement
activity in Ca2+ flux assay, compound alone (NTR1 [3]; compound alone, without NT): no activity
shift of the NT EC50 in the Ca2+ flux assay (NTR1 [3]; rightward shift in the presence of 2.15 μM compound): > 30 fold
cross reactivity (GPR35): no cross reactivity
enhancement of neurotensin peptide binding (NTR2 [4]): but not human NTR2
cross reactivity (GPR55): no cross reactivity
effect on the potency of NT in the NTR1 high-content (β-arrestin2-GFP) assay (NTR1 [5]; 18 (SBI-553) 0.5−356 nM): no effect
enhancement of neurotensin peptide binding (mouse NTR): significant enhancement
cross reactivity (K-opioid): no cross reactivity
Compound: COc1ccccc1C1CCN(c2nc(C3(F)CC3)nc3ccc(N(C)CCO)cc23)CC1 [compound 18, 2-({2-(1-Fluoro-cyclopropyl)-4-[4-(2-methoxy-phenyl)-piperidin-1-yl]-quinazolin-6-yl}-methyl-amino)-ethanol]
effect on basal hyperlocomotion ([6]; IP dosing, 12 mg/kg): attenuated hyperlocomotion
effect on basal hyperlocomotion ([6]; PO dosing, 10, 30 or 100 mg/kg as the HCl salt): attenuated hyperlocomotion
adverse effects in dosed animals [7]: did not show any adverse effects

EC50 (β-Arrestin2-GFP NTR1 potency) (NTR1 [5]; relative to the EC100 (100 nM) of the NT(8–13) peptide control, average ± SEM (n=4 unless otherwise noted in parentheses)): not active
Compound: COc1cc2nc(C3CC3)nc(C3CCN(c4ccccc4OC)CC3)c2cc1OC [19a]

Emax (NTR1 [5]): 100%
Compound: COc1cc2nc(C3CC3)nc(N3CCN(c4ccccc4OC)CC3)c2cc1OC [compound 7]
activity in Ca2+ flux assay, compound alone (NTR1 [8]): no activity
